These results are taken from ChEMBL document CHEMBL5329183, “Naphthylthiazoles: a class of broad-spectrum antifungals” (RSC Med Chem, 2023).

Data set [1] in a line: AUC in Sprague-Dawley rat at 25 mg/kg, po administered as single dose by LC/MS/MS analysis. The class given is ADME, organism-based. More on the design: dose 25 mg/kg, route po. The note with it: in vivo. A digest of the protocol:
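Male naïve Sprague–Dawley rats (n=3) received a single 25 mg kg−1 oral gavage dose in 5% ethanol/45% PEG 400/50% water. EDTA-K2 blood was sampled over 24 h post-dose. Plasma levels were measured by LC/MS/MS after acetonitrile protein precipitation, and parameters came from two-compartment analysis.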

Data set [2] is described as follows: Tmax in Sprague-Dawley rat at 25 mg/kg, po administered as single dose by LC/MS/MS analysis. As to conditions: in vivo. The class given is ADME, organism-based. A digest of the protocol:
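Male naïve Sprague–Dawley rats (n = 3) received a single 25 mg kg−1 dose by oral gavage in 5% ethanol/45% PEG 400/50% water. EDTA-K2 blood was sampled over 24 h. Plasma levels were measured by LC/MS/MS after acetonitrile protein precipitation, and parameters came from two-compartment analysis.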

A word on the AUC: it is concentration integrated over time. Low readings indicate less exposure, high ones more exposure. The term Tmax denotes the time at which the peak concentration occurs. For `Cc1nc(-c2ccc3ccccc3c2)sc1-c1nnc(N[C@@H]2CCCC[C@H]2N)o1` (relative stereo), the AUC in data set [1] came out at 79200 ng·h/mL. For the same compound, in data set [2], the Tmax was 3 h.
